ChEMBL document CHEMBL1150273, “Aza-peptidyl Michael acceptors. A new class of potent and selective inhibitors of asparaginyl endopeptidases (legumains) from evolutionarily diverse pathogens” (J Med Chem, 2008)

How the values were obtained:
[1] = Inhibition of Schistosoma mansoni AE expressed in Pichia pastoris after 20 mins
Outline: (§1)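 Recombinant AE zymogens expressed in Pichia pastoris; SmAE and TvAE1 autoactivated in 0.5 M sodium acetate, 4 mM DTT, pH 4.5, 37 °C, 3 h to overnight; IrAE used without activation. Buffer 0.1 M citrate phosphate, 4 mM DTT, pH 6.8 (SmAE, TvAE1) or pH 5.5 (IrAE). Inhibitor 2.0–0.0002 µM final, 20 min preincubation at room temperature; 10 µM final Cbz-Ala-Ala-Asn-AMC, 20 min; IC50 from RFU/min vs concentration.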

[2] = Inhibition of Trichomonas vaginalis G3 AE1 expressed in Pichia pastoris after 20 mins; outline: as §1
[3] = Inhibition of Ixodes ricinus AE expressed in Pichia pastoris after 20 mins; outline: as §1
Schistosoma mansoni = assay: Inhibition of Schistosoma mansoni AE assessed as ratio of pseudo-first-order inhibition rate constant to inhibitor concentration
Outline: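 Autoactivated recombinant SmAE added to six inhibitor concentrations (0–1 µM final) in 0.1 M citrate phosphate, 2 mM DTT, pH 6.8 with 20 µM Cbz-Ala-Ala-Asn-AMC; progress followed every 2 s for 30 min at 25 °C (ex 355, em 460 nm); kobs/[I] by nonlinear regression, corrected for substrate by factor 1.33.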

SMILES	IC50 [1] [nM]	IC50 [2] [nM]	IC50 [3] [nM]	Ratio (Schistosoma mansoni) [M⁻¹ s⁻¹]
C[C@H](NC(=O)OCc1ccccc1)C(=O)N[C@@H](C)C(=O)NN(CC(N)=O)C(=O)/C=C/C(=O)N1CCCc2ccccc21	70	3.5	4	–
C[C@H](NC(=O)OCc1ccccc1)C(=O)N[C@@H](C)C(=O)NN(CC(N)=O)C(=O)/C=C/C(=O)N(Cc1ccccc1)Cc1ccc(F)cc1	60	< 1	700	–
C[C@H](NC(=O)OCc1ccccc1)C(=O)N[C@@H](C)C(=O)NN(CC(N)=O)C(=O)/C=C/C(=O)N(Cc1ccccc1)Cc1cccc2ccccc12	62	< 1	6	6180
C[C@H](NC(=O)OCc1ccccc1)C(=O)N[C@@H](C)C(=O)NN(CC(N)=O)C(=O)/C=C/C(=O)N(C)CCc1ccccc1	600	50	–	–
C[C@H](NC(=O)OCc1ccccc1)C(=O)N[C@@H](C)C(=O)NN(CC(N)=O)C(=O)/C=C/C(=O)N1CCc2ccccc2C1	200	10	25	–
C[C@H](NC(=O)OCc1ccccc1)C(=O)N[C@@H](C)C(=O)NN(CC(N)=O)C(=O)/C=C/C(=O)Nc1ccccc1	700	20	10	–
CCCCN(CCCC)C(=O)/C=C/C(=O)N(CC(N)=O)NC(=O)[C@H](C)NC(=O)[C@H](C)NC(=O)OCc1ccccc1	550	1000	100	–
C[C@H](NC(=O)OCc1ccccc1)C(=O)N[C@@H](C)C(=O)NN(CC(N)=O)C(=O)/C=C/C(=O)NCc1ccc(F)cc1	800	75	250	–
CCOC(=O)/C=C/C(=O)N(CC(N)=O)NC(=O)[C@H](C)NC(=O)[C@H](C)NC(=O)CCCC[C@@H]1SC[C@@H]2NC(=O)N[C@@H]21	10	< 10	2.8	–
C[C@H](NC(=O)OCc1ccccc1)C(=O)N[C@@H](C)C(=O)NN(CC(N)=O)C(=O)/C=C/c1ccco1	> 2000	–	7500	–
C[C@H](NC(=O)OCc1ccccc1)C(=O)N[C@@H](C)C(=O)NN(CC(N)=O)C(=O)/C=C/C(=O)N(Cc1ccccc1)Cc1ccc2ccccc2c1	70	6	8	6100
C[C@H](NC(=O)OCc1ccccc1)C(=O)N[C@@H](C)C(=O)NN(CC(N)=O)C(=O)/C=C/C(=O)N1CC=C(c2ccccc2)CC1	750	10	85	–
C[C@H](NC(=O)OCc1ccccc1)C(=O)N[C@@H](C)C(=O)NN(CC(N)=O)C(=O)/C=C/C(=O)NCc1ccccc1	1000	10	200	–
C[C@H](NC(=O)OCc1ccccc1)C(=O)N[C@@H](C)C(=O)NN(CC(N)=O)C(=O)/C=C/C(=O)N(Cc1ccco1)Cc1ccco1	900	5000	15000	–
C[C@H](NC(=O)OCc1ccccc1)C(=O)N[C@@H](C)C(=O)NN(CC(N)=O)C(=O)/C=C/c1cccnc1	> 2000	8000	15000	–
C[C@H](NC(=O)OCc1ccccc1)C(=O)N[C@@H](C)C(=O)NN(CC(N)=O)C(=O)/C=C/C(=O)N1Cc2ccccc2C1	300	20	4.5	–
C[C@H](NC(=O)OCc1ccccc1)C(=O)N[C@@H](C)C(=O)NN(CC(N)=O)C(=O)/C=C/C(=O)N1CCCCC1	1000	500	–	–
C[C@H](NC(=O)OCc1ccccc1)C(=O)N[C@@H](C)C(=O)NN(CC(N)=O)C(=O)/C=C/C(=O)N(C)c1ccccc1	60	5	1.8	–
C[C@H](NC(=O)OCc1ccccc1)C(=O)N[C@@H](C)C(=O)NN(CC(N)=O)C(=O)/C=C/C(=O)N(Cc1ccccc1)c1ccccc1	70	< 1	< 1	–
COc1ccc(CN(Cc2ccccc2)C(=O)/C=C/C(=O)N(CC(N)=O)NC(=O)[C@H](C)NC(=O)[C@H](C)NC(=O)OCc2ccccc2)cc1	90	2.3	12	–
C[C@H](NC(=O)OCc1ccccc1)C(=O)N[C@@H](C)C(=O)NN(CC(N)=O)C(=O)/C=C/C(=O)N(C)C(Cc1ccccc1)C(=O)N(C)CCc1ccccc1 (some centres not stated)	750	80	300	–
